Here are results for 1 molecule from ChEMBL document CHEMBL1132212, “Structure-activity relationship of small-sized HIV protease inhibitors containing allophenylnorstatine” (J Med Chem, 1999).

Broadly, the Tmax is the time at which the peak concentration occurs. Usually Cmax stands for the maximum level reached in the sampled fluid or tissue. One may read the half-life as the time needed for the level to fall by half in the phase considered. As a reminder, the clearance is the rate of elimination divided by the concentration. Read a low clearance as inefficient removal. What is called Ki is the dissociation constant of the complex between target and ligand, obtained from inhibition or displacement. The term inhibition denotes how much of the control response was suppressed. Usually AUC stands for the area under the concentration-time curve, a measure of exposure. The bioavailability is the share of a dose that reaches the circulation, judged against a reference dose that is usually intravenous. One may read the IC50 as the midpoint of a concentration-inhibition curve. Lower therefore signals greater potency.

The nature of data set [1]: Time of maximum plasma concentration (Tmax) was determined in fasted dogs after oral administration of 25 mg/kg of the compound. Also noted: dose 25 mg/kg, route oral. Particulars: dog. Format: ADME, organism-based, Canis lupus familiaris. A digest of the protocol:
(§1)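 Male beagles (7–10 kg) were assigned six per group. Each received 25 mg/kg from a 12.5 mg/mL solution in 50% PEG-in-water, either as an iv bolus via the cephalic vein or by oral gavage, fed or fasted overnight. Plasma was measured by HPLC. Analysis was noncompartmental: trapezoidal AUC, terminal-slope t1/2, CL = dose/AUC, Vdss from AUMC/AUC, and F from oral vs iv AUC. Values are mean ± SEM.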

Data set [2] can be described thus: Maximum plasma concentration (Cmax) was determined in dogs fed after oral administration of 25 mg/kg of the compound. The data set is classed as ADME, organism-based, Canis lupus familiaris. Also noted: dose 25 mg/kg, route oral. As to conditions: dog. A digest of the protocol: as §1
The nature of data set [3]: Plasma half life was determined in rats after intravenous administration of the drug. The data set is classed as ADME, organism-based. Particulars: rat. A digest of the protocol:
(§2)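 Three male Sprague–Dawley rats (300–400 g) per compound were anesthetized and dosed at 10 mg/kg in 50% PEG. Dosing was iv via the femoral vein or id by tube into the duodenum. Plasma was extracted with internal standard and analyzed by C18 HPLC with UV at 210 nm. Analysis was noncompartmental; F was calculated from id vs iv AUC. Values are mean ± SEM.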

The nature of data set [4]: Plasma clearance rate (CL) was determined in dogs after intravenous administration of 25 mg/kg of the compound. The data set is classed as ADME, organism-based, Canis lupus familiaris. Also noted: dose 25 mg/kg, route intravenous. Particulars: dog. A digest of the protocol: as §1
Data set [5] concerns the target Human immunodeficiency virus type 1 protease (Human immunodeficiency virus 1, UniProt Q72874). Nature of the data set: Inhibition of recombinant HIV-1 protease (NY-5).
Data set [6] in a line: Maximum plasma concentration (Cmax) was determined in fasted dogs after oral administration of 25 mg/kg of the compound. Particulars: dog. The arrangement: dose 25 mg/kg, route oral. The data set is classed as ADME, organism-based, Canis lupus familiaris. A digest of the protocol:
as §1

A short description of data set [7]: Maximum plasma concentration (Cmax) was determined in rats after intraduodenal administration of the drug. The data set is classed as ADME, organism-based. Particulars: rat. The arrangement: route intraduodenal. A digest of the protocol:
as §2

Data set [8] addresses Human immunodeficiency virus type 1 protease (Human immunodeficiency virus 1) (UniProt Q72874). The data set is described as follows: Inhibition of recombinant HIV-1 protease (NY-5) using 50 nM. A digest of the protocol: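 Recombinant HIV-1 protease (NY5 sequence) was expressed in E. coli and purified. It was preincubated with inhibitor in DMSO for 5 min at 37 °C in MES–NaOH pH 6.0 with DTT and EDTA. Substrate H-SQNYPIV-OH was then added for 60 min at 37 °C, and the reaction was stopped with TFA. The PIV product was measured by reverse-phase HPLC at 215 nm against a synthetic standard.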

A short description of data set [9]: Time of maximum plasma concentration (Tmax) was determined in dogs fed after oral administration of 25 mg/kg of the compound. Particulars: dog. The data set is classed as ADME, organism-based, Canis lupus familiaris. The arrangement: dose 25 mg/kg, route oral. A digest of the protocol: as §1
Data set [10] can be described thus: Plasma half life was determined in dogs after intravenous administration of 25 mg/kg of the compound. The data set is classed as ADME, organism-based, Canis lupus familiaris. The arrangement: dose 25 mg/kg, route intravenous. As to conditions: dog. A digest of the protocol: as §1
A short description of data set [11]: Time of maximum plasma concentration (Tmax) was determined in rats after intraduodenal administration of the drug. The data set is classed as ADME, organism-based. As to conditions: rat. A digest of the protocol:
as §2

A short description of data set [12]: Volume of distribution (Vdss) was determined in dogs after intravenous administration of 25 mg/kg of the compound. Format: ADME, organism-based, Canis lupus familiaris. Also noted: dose 25 mg/kg, route intravenous. Particulars: dog, in vivo, read-out: Vdss. A digest of the protocol:
as §1

The test system of data set [13] is Canis familiaris. The data set is described as follows: Area under curve (AUC) was determined in dogs fed after intravenous administration of 25 mg/kg of the compound. Format: ADME, organism-based, Canis lupus familiaris. Also noted: dose 25 mg/kg, route intravenous. Particulars: dog, in vivo. A digest of the protocol: as §1
Data set [14] deals with Canis familiaris. The data set is described as follows: Area under curve (AUC) was determined in dogs fed after oral administration of 25 mg/kg of the compound. The data set is classed as ADME, organism-based, Canis lupus familiaris. The arrangement: dose 25 mg/kg, route oral. As to conditions: dog, in vivo. A digest of the protocol:
as §1

The nature of data set [15]: Bioavailability in rat after i.d. administration. Format: ADME, organism-based. Particulars: in vivo. A digest of the protocol: as §2
Data set [16] deals with Canis familiaris. The data set is described as follows: Area under curve (AUC) was determined in fasted dogs after oral administration of 25 mg/kg of the compound. Format: ADME, organism-based, Canis lupus familiaris. Also noted: dose 25 mg/kg, route oral. As to conditions: dog, in vivo. A digest of the protocol:
as §1

A short description of data set [17]: Percent bioavailability (F%) was determined in fasted dogs after oral administration of 25 mg/kg of the compound. Format: ADME, organism-based, Canis lupus familiaris. As to conditions: dog, in vivo. A digest of the protocol: as §1
Data set [18] can be described thus: Toxic concentration was determined for CEM-SS cells. Format: toxicity, cell-based. As to conditions: human, read-out: TC50 (the source's name). A digest of the protocol: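 CEM-SS cells (2.5 × 10^4 cells/mL) were exposed to compound in RPMI-1640 with 10% FCS and gentamicin for 6 days at 37 °C in 5% CO2. Viability was read by XTT staining, and TC50 was taken as the mean of duplicates.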

Data set [19] relates to CEM-SS. The data set is described as follows: Antiviral activity was determined based on inhibition of HIV-1 IIIB induced cytopathic effects in CEM-SS cells in vitro using tetrazolium reagent. The data set is classed as functional, cell-based. Particulars: Homo sapiens. A digest of the protocol: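 CEM-SS cells (2.5 × 10^4 cells/mL) were cultured with HIV-1 IIIB and compound in RPMI-1640 with 10% FCS and gentamicin for 6 days at 37 °C in 5% CO2. The virus titer was set to kill all cells by day 6. Cytopathic effect was read by XTT staining, and IC50 was taken as the mean of duplicates.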
On the technique in general: Damage to the host cells serves as the signal in cytopathic effect assays.

Data set [20] is described as follows: Percent bioavailability (F%) was determined in dogs fed after oral administration of 25 mg/kg of the compound. The data set is classed as ADME, organism-based, Canis lupus familiaris. Particulars: dog, in vivo. A digest of the protocol: as §1

Regarding `Cc1ccccc1CNC(=O)[C@H]1N(C(=O)[C@@H](O)[C@H](Cc2ccccc2)NC(=O)c2cccc(O)c2C)CSC1(C)C`, the Tmax is 1 h in [1], 1.5 h in [9] and 1 h in data set [11]. In addition, the Cmax in data set [2] turned out to be 4.02 µM; in data set [6], 5.3 µM; in data set [7], 0.7 µM. In addition, the half-life in [3] stood at 1.55 h; in [10], 1.57 h. Also, in data set [4], the clearance was 14.7 mL/min/kg. Besides, in data set [5], the Ki is 0.33 nM. Besides, the inhibition in [8] was 96%. Further, in [12], the Vd came to 1.58 L/kg. In addition, the AUC in data set [13] amounted to 51.6 µM·h; in [14], 16.8 µM·h; in [16], 19.1 µM·h. The bioavailability came out at 41.6% in data set [15], 37.1% in data set [17] and 32.6% in data set [20]. The CC50 in data set [18] is above 20000 nM. This molecule also gave an IC50 in data set [19] of 7 nM.
